Reference: ChEMBL document CHEMBL4808175 (J Med Chem, 2021)

Tests used:
[1] = biological target: cGMP-inhibited 3',5'-cyclic phosphodiesterase 3A (Homo sapiens, UniProt Q14432); assay: Inhibition of recombinant GST-tagged PDE3A (669 to end residues) (unknown origin) expressed in baculovirus infected Sf9 insect cells using FAM-cAMP as substrate incubated for 1.5 hrs by IMAP-FP assay
Summary of the method: (§1)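 PDE enzymes incubated with compound or vehicle and 50 nM TAMRA-cGMP or FAM-cAMP substrate for 1.5 h at 30 °C. Activity read by IMAP fluorescence polarization. IC50 from 10 concentrations, at least two replicates each, fitted by four-parameter logistic. Dose–response repeated at least twice; mean of at least two experiments.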

[2] = biological target: Dual 3',5'-cyclic-AMP and -GMP phosphodiesterase 11A (Homo sapiens, UniProt Q9HCR9); assay: Inhibition of recombinant GST-tagged full length PDE11A4 (unknown origin) expressed in baculovirus infected Sf9 insect cells using TAMRA-cGMP as substrate incubated for 1.5 hrs by IMAP-FP assay; summary of the method: as §1
Sequence of Dual 3',5'-cyclic-AMP and -GMP phosphodiesterase 11A (Q9HCR9 whole entry): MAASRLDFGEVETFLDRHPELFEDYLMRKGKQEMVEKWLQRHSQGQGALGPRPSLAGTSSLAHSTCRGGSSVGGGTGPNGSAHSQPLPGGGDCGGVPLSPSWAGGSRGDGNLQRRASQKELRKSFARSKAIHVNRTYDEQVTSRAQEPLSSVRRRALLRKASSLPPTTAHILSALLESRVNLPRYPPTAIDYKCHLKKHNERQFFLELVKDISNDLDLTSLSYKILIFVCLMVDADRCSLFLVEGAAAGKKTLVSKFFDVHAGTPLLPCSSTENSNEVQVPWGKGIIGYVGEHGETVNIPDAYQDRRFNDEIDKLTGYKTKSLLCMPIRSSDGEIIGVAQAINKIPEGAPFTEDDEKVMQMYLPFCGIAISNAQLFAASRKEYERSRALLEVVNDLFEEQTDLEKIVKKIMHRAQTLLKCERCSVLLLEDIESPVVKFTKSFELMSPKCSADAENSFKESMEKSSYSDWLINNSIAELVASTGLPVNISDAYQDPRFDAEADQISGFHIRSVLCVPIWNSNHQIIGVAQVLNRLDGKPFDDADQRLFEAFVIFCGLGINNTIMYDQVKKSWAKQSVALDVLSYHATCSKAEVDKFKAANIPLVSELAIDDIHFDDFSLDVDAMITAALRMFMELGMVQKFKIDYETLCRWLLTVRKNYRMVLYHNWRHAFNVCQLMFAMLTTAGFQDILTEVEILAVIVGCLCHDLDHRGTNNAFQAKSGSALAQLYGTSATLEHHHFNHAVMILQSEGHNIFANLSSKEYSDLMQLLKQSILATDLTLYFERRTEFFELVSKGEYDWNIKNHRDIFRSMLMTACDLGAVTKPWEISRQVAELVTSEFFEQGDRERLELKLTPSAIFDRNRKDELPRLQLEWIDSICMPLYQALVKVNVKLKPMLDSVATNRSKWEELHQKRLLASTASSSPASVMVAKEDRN

[3] = biological target: cAMP and cAMP-inhibited cGMP 3',5'-cyclic phosphodiesterase 10A (Homo sapiens, UniProt Q9Y233); assay: Inhibition of recombinant GST-tagged full length PDE10A2 (unknown origin) expressed in baculovirus infected Sf9 insect cells using TAMRA-cGMP as substrate incubated for 1.5 hrs by IMAP-FP assay; summary of the method: as §1
Sequence of cAMP and cAMP-inhibited cGMP 3',5'-cyclic phosphodiesterase 10A (Q9Y233 whole entry): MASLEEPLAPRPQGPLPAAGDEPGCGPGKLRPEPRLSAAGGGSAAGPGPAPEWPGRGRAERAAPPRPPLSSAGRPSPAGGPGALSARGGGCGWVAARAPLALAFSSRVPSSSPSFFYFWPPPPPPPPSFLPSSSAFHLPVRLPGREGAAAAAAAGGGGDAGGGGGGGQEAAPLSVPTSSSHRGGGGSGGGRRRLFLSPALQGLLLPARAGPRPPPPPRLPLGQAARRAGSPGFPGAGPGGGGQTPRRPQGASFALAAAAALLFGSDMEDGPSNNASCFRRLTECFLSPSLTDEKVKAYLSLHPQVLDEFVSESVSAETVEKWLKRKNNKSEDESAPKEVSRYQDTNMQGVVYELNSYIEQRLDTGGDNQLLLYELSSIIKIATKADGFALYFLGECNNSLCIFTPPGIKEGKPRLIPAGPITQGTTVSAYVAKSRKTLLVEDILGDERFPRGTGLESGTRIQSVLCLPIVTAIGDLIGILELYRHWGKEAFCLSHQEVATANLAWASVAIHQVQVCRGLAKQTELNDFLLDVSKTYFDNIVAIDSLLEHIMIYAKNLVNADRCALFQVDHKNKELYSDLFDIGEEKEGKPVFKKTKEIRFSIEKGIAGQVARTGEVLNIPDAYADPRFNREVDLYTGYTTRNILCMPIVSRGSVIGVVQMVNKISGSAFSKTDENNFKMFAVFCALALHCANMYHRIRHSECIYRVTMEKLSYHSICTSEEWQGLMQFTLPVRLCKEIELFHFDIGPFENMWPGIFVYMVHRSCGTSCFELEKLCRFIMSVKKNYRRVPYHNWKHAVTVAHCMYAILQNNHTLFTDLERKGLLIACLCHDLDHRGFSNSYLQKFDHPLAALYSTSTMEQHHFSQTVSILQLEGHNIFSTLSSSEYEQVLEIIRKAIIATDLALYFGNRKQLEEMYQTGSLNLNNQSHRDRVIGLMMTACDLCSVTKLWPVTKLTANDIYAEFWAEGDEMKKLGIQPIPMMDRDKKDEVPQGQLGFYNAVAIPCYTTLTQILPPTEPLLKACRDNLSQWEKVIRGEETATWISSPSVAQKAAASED

[4] = Toxicity in athymic nude-Foxn1nu mouse assessed as body weight loss at 50 to 150 mg/kg, po bid measured immediately relative to control; assay type: organism-based; conditions: in vivo, dose 50-150 mg/kg
Summary of the method: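 Female athymic nude-Foxn1nu mice, 8–9 weeks, 18–24 g, n=4 per group. Oral gavage at 50, 100 or 150 mg/kg twice daily, or vehicle, for 28 days. Formulation ethanol/water/Maalox (7:3:90, v/v/v). Toxicity signs monitored daily. Body weight recorded daily in week 1, then twice weekly, as percent change from starting weight.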

[5] = Observed volume of distribution in C57BL/6N mouse at 150 mg/kg, po administered as single dose measured up to 8 hrs by LC-MS/MS analysis; assay type: ADME, organism-based; conditions: in vivo
[6] = biological target: Cone cGMP-specific 3',5'-cyclic phosphodiesterase subunit alpha' (Homo sapiens, UniProt P51160); assay: Inhibition of recombinant full length GST-tagged PDE6C (unknown origin) expressed in baculovirus infected Sf9 insect cells at 15 uM using TAMRA-cGMP as substrate incubated for 1.5 hrs by IMAP-FP assay relative to control
Sequence of Cone cGMP-specific 3',5'-cyclic phosphodiesterase subunit alpha' (P51160 whole entry): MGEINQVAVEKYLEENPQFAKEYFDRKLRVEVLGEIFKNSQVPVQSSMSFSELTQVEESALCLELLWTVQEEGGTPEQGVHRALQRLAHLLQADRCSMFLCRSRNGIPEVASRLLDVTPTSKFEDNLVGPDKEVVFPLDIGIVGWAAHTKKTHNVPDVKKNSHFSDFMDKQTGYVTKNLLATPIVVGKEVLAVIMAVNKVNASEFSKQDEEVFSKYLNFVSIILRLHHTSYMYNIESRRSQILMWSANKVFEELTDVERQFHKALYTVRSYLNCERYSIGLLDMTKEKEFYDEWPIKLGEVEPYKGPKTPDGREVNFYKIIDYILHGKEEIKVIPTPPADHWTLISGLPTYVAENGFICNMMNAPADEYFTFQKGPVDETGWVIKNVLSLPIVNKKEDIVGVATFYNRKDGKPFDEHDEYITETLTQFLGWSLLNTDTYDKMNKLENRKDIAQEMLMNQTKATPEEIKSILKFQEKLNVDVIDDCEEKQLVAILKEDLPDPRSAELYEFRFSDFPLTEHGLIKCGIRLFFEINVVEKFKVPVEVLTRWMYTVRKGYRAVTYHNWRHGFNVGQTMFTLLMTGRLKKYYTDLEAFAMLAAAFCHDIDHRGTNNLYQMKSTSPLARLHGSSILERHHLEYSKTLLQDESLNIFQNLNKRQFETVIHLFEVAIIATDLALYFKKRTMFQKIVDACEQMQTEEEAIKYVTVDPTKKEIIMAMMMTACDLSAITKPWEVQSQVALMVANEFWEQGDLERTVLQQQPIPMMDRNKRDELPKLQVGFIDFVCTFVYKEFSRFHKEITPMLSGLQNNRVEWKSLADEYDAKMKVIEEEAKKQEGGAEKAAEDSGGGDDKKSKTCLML
Summary of the method: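 PDE6 activity measured at a single 15 μM compound concentration with TAMRA-cGMP substrate. Incubated 1.5 h at 30 °C and read by IMAP fluorescence polarization; percent inhibition relative to control.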

[7] = biological target: T1, cGMP-specific 3',5'-cyclic phosphodiesterase (Homo sapiens, UniProt O76074); assay: Inhibition of recombinant 6His-tagged PDE5A1 catalytic domain (unknown origin) expressed in Escherichia coli using TAMRA-cGMP or FAM-cAMP as substrate incubated for 1.5 hrs by IMAP-FP assay
[8] = Protein binding in human plasma assessed as bound fraction by HPLC-MS/MS analysis; assay type: ADME, cell-free; conditions: read-out: PPB (converted)
Summary of the method: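 Human plasma spiked with compound at 10 μM, 1% DMSO final. Dialyzed against PBS pH 7.4 for 4 h at 37 °C. Both compartments diluted, acetonitrile-precipitated and quantified by HPLC-MS/MS. An undialyzed spiked control served for recovery; duplicates.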

[9] = Toxicity in athymic nude-Foxn1nu mouse assessed as effect on spleen at 50 to 150 mg/kg, po bid for 28 days; assay type: organism-based; conditions: in vivo, 672 h, dose 50-150 mg/kg, time 28 day
Homo sapiens = organism: Homo sapiens; assay: Selectivity ratio of IC50 for recombinant GST-tagged full length PDE11A4 (unknown origin) expressed in baculovirus infected Sf9 insect cells to IC50 for recombinant full length GST-tagged PDE5A1 (unknown origin) expressed in baculovirus infected Sf9 insect cells using TAMRA-cGMP as substrate incubated for 1.5 hrs by IMAP-FP assay using TAMRA-cGMP as substrate incubated for 1.5 hrs by IMAP-FP assay
[10] = AUC (0 to 8 hrs) in C57BL/6N mouse at 150 mg/kg, po administered as single dose measured up to 8 hrs by LC-MS/MS analysis; assay type: ADME, organism-based; set-up: route oral, dose 150 mg/kg, time <=8; conditions: in vivo
[11] = biological target: T1, cGMP-specific 3',5'-cyclic phosphodiesterase; assay: Inhibition of recombinant full length GST-tagged PDE5A1 (unknown origin) expressed in baculovirus infected Sf9 insect cells using TAMRA-cGMP as substrate incubated for 1.5 hrs by IMAP-FP assay
[12] = Half life in C57BL/6N mouse at 150 mg/kg, po administered as single dose measured up to 8 hrs by LC-MS/MS analysis; assay type: ADME, organism-based; conditions: in vivo

Sequence of cGMP-inhibited 3',5'-cyclic phosphodiesterase 3A (Q14432 whole entry): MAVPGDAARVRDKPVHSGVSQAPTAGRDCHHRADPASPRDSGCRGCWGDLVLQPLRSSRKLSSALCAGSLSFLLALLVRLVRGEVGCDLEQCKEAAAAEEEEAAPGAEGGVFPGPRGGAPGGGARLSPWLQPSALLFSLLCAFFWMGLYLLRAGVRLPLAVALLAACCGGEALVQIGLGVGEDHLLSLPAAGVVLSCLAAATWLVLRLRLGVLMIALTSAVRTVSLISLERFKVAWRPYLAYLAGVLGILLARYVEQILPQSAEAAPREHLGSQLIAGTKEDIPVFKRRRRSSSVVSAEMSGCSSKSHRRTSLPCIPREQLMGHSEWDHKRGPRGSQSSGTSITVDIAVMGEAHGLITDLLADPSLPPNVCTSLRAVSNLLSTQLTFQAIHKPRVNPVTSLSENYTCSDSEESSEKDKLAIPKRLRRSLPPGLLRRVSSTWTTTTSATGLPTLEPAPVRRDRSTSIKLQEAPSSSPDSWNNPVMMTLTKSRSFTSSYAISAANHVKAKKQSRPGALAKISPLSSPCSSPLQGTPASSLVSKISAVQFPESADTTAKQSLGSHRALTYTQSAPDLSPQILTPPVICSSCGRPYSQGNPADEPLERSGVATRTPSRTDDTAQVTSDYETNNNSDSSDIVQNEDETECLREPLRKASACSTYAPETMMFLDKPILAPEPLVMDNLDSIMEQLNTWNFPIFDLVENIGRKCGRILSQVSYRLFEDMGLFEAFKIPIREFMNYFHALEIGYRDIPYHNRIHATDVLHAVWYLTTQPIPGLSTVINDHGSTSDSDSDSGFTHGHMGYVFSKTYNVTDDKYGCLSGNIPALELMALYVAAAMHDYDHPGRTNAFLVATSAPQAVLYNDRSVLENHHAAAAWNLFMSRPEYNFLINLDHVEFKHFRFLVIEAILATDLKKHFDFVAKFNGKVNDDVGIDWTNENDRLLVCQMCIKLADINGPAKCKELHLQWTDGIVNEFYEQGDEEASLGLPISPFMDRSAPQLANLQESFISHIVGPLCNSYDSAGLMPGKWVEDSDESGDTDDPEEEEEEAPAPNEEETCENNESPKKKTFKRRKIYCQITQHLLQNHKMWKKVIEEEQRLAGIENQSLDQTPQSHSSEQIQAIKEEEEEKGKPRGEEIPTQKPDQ

For `COc1c(F)cc(C2CC(C(C)(C)C)=NN2c2ccc(C(=O)N3CCN(C)CC3)cc2)cc1F` (stereo not drawn), the IC50 [1] was over 10 µM, the IC50 [2] was over 10 µM and the IC50 [3] was over 10 µM. It also gave an Activity [4] of under 5%, a Vd [5] of 625 mL and an inhibition [6] of 50%. For the same molecule, the IC50 [7] was over 1 µM, the fraction unbound [8] was 0.02 and the Activity [9] was “Non-Toxic”. It also gave a Ratio IC50 (Homo sapiens) of over 10000, an AUC(0-t) [10] of 14100 ng·h/mL and an IC50 [11] of 0.001 µM. It also gave a half-life [12] of 2.33 h.
